Experimental data: ChEMBL document CHEMBL1770123, “SPF32629A and SPF32629B: enantioselective synthesis, determination of absolute configuration, cytotoxicity and antibacterial evaluation” (Eur J Med Chem, 2011)
Converted amounts (≈) assume the structure as drawn. The source made the active and inactive calls. The rule behind the calls is not given here.

Tests used:
Chymase = target: T1, Chymase (Homo sapiens, UniProt P23946); experiment: Inhibition of human chymase
T1 sequence (P23946 whole entry): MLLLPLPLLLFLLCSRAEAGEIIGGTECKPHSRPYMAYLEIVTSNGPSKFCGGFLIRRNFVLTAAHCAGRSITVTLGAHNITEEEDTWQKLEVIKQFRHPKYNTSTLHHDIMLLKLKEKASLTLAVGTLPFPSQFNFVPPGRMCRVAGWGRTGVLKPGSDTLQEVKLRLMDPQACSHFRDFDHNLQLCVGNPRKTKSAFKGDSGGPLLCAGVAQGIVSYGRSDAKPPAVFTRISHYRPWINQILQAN

[1] = Inhibition of human elastase
Escherichia coli [2] = experiment: Antimicrobial activity against Escherichia coli at 500 ug/disc after 24 hrs by disc diffusion method; type: functional; conditions: for zone of inhibition at 500 µg/disc: read-out: DIZ
Escherichia coli [3] = experiment: Antimicrobial activity against Escherichia coli at 1000 ug/disc after 24 hrs by disc diffusion method; type: functional; conditions: for zone of inhibition at 1000 µg/disc: read-out: DIZ
Bacillus subtilis [4] = experiment: Antimicrobial activity against Bacillus subtilis at 500 ug/disc after 24 hrs by disc diffusion method; type: functional; conditions: for zone of inhibition at 500 µg/disc: read-out: DIZ
Bacillus subtilis [5] = experiment: Antimicrobial activity against Bacillus subtilis at 1000 ug/disc after 24 hrs by disc diffusion method; type: functional; conditions: for zone of inhibition at 1000 µg/disc: read-out: DIZ
[6] = tested on: Staphylococcus epidermidis; experiment: Antimicrobial activity against Staphylococcus epidermidis at 500 ug/disc after 24 hrs by disc diffusion method; type: functional
[7] = tested on: Staphylococcus epidermidis; experiment: Antimicrobial activity against Staphylococcus epidermidis at 1000 ug/disc after 24 hrs by disc diffusion method; type: functional; conditions: for zone of inhibition at 1000 µg/disc: read-out: DIZ
Klebsiella pneumoniae [8] = experiment: Antimicrobial activity against Klebsiella pneumoniae at 500 ug/disc after 24 hrs by disc diffusion method; type: functional; conditions: for zone of inhibition at 500 µg/disc: read-out: DIZ
Klebsiella pneumoniae [9] = experiment: Antimicrobial activity against Klebsiella pneumoniae at 1000 ug/disc after 24 hrs by disc diffusion method; type: functional; conditions: for zone of inhibition at 1000 µg/disc: read-out: DIZ
Listeria monocytogenes [10] = experiment: Antimicrobial activity against Listeria monocytogenes at 500 ug/disc after 24 hrs by disc diffusion method; type: functional
Listeria monocytogenes [11] = experiment: Antimicrobial activity against Listeria monocytogenes at 1000 ug/disc after 24 hrs by disc diffusion method; type: functional
Salmonella typhimurium [12] = experiment: Antimicrobial activity against Salmonella Typhimurium at 500 ug/disc after 24 hrs by disc diffusion method; type: functional, Salmonella enterica subsp. enterica serovar Typhimurium; conditions: for zone of inhibition at 500 µg/disc: Salmonella enterica, read-out: DIZ
Salmonella typhimurium [13] = experiment: Antimicrobial activity against Salmonella Typhimurium at 1000 ug/disc after 24 hrs by disc diffusion method; type: functional, Salmonella enterica subsp. enterica serovar Typhimurium; conditions: for zone of inhibition at 1000 µg/disc: Salmonella enterica, read-out: DIZ
Staphylococcus aureus [14] = experiment: Antimicrobial activity against Staphylococcus aureus at 500 ug/disc after 24 hrs by disc diffusion method; type: functional
Procedure, shortened: (§1)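 Disc diffusion on 2.4% Mueller-Hinton agar inoculated with the strain. Paper discs 6 mm across were loaded with test compound and placed on the agar. Plates were incubated at 37 °C for 24 h. Read-out was the diameter of the inhibition zone in mm.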

Staphylococcus aureus [15] = experiment: Antimicrobial activity against Staphylococcus aureus at 1000 ug/disc after 24 hrs by disc diffusion method; type: functional
Staphylococcus aureus [16] = experiment: Antimicrobial activity against methicillin-resistant Staphylococcus aureus strain 1 TB3G at 500 ug/disc after 24 hrs by disc diffusion method; type: functional; procedure, shortened: as §1
Staphylococcus aureus [17] = experiment: Antimicrobial activity against methicillin-resistant Staphylococcus aureus strain 1 TB3G at 1000 ug/disc after 24 hrs by disc diffusion method; type: functional; procedure, shortened: as §1
Staphylococcus aureus [18] = experiment: Antimicrobial activity against methicillin-resistant Staphylococcus aureus strain 2 TB4G at 500 ug/disc after 24 hrs by disc diffusion method; type: functional; procedure, shortened: as §1
Staphylococcus aureus [19] = experiment: Antimicrobial activity against methicillin-resistant Staphylococcus aureus strain 2 TB4G at 1000 ug/disc after 24 hrs by disc diffusion method; type: functional; procedure, shortened: as §1
Staphylococcus aureus [20] = experiment: Antimicrobial activity against methicillin-resistant Staphylococcus aureus strain 4 TB5G at 500 ug/disc after 24 hrs by disc diffusion method; type: functional; procedure, shortened: as §1
Staphylococcus aureus [21] = experiment: Antimicrobial activity against methicillin-resistant Staphylococcus aureus strain 4 TB5G at 1000 ug/disc after 24 hrs by disc diffusion method; type: functional; procedure, shortened: as §1
A549 [22] = experiment: Cytotoxicity against human A549 cells assessed as cell death at 1 ug after 48 hrs by MTT assay; type: functional
Procedure, shortened: (§2)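 A549 cells were grown in DMEM with 2 mmol L-glutamine, 10% FBS, penicillin (50 IU/mL) and streptomycin, at 37 °C and 5% CO2. 1×10^4 cells/well were plated and treated 24 h later with compound diluted in medium for 48 h. Controls were DMSO-matched and untreated wells. MTT 0.4 mg/mL in PBS was added for 4 h in the dark, then DMSO for 4 h. A540 was read and reported as % live cells relative to untreated.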

A549 [23] = experiment: Cytotoxicity against human A549 cells assessed as cell death at 2 ug after 48 hrs by MTT assay; type: functional; procedure, shortened: as §2
A549 [24] = experiment: Cytotoxicity against human A549 cells assessed as cell death at 5 ug after 48 hrs by MTT assay; type: functional; procedure, shortened: as §2
A549 [25] = experiment: Cytotoxicity against human A549 cells assessed as cell death at 10 ug after 48 hrs by MTT assay; type: functional; procedure, shortened: as §2
A549 [26] = experiment: Cytotoxicity against human A549 cells assessed as cell death at 25 ug after 48 hrs by MTT assay; type: functional; procedure, shortened: as §2
A549 [27] = experiment: Cytotoxicity against human A549 cells after 48 hrs by MTT assay; type: functional, cell-based; conditions: A549, 48 h
Procedure, shortened: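 A549 cells were kept in DMEM with 2 mM L-glutamine, 10% FBS, penicillin 50 IU/mL and streptomycin at 37 °C under 5% CO2. 1×10^4 cells per well were treated 24 h after seeding with compounds diluted in medium for 48 h. MTT (0.4 mg/mL in PBS) was added for 4 h in the dark, formazan was dissolved in DMSO for 4 h and absorbance read at 540 nm. Viability was expressed as % of untreated cells, and IC50 was derived.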

[28] = Salmonella enterica subsp. enterica serovar Typhimurium

Structure (SMILES) | diameter of the inhibition zone (DIZ) [6] | zone of inhibition at 1000 µg/disc [7] [mm] | diameter of the inhibition zone (DIZ) (Listeria monocytogenes [10]) | diameter of the inhibition zone (DIZ) (Listeria monocytogenes [11]) | zone of inhibition at 500 µg/disc (Salmonella typhimurium [12]) [mm] | zone of inhibition at 1000 µg/disc (Salmonella typhimurium [13]) [mm] | diameter of the inhibition zone (DIZ) (Staphylococcus aureus [14]) | diameter of the inhibition zone (DIZ) (Staphylococcus aureus [15]) | diameter of the inhibition zone (DIZ) (Staphylococcus aureus [16]) | diameter of the inhibition zone (DIZ) (Staphylococcus aureus [17]) | diameter of the inhibition zone (DIZ) (Staphylococcus aureus [18]) | diameter of the inhibition zone (DIZ) (Staphylococcus aureus [19]) | diameter of the inhibition zone (DIZ) (Staphylococcus aureus [20]) | diameter of the inhibition zone (DIZ) (Staphylococcus aureus [21]) | Activity (A549 [22]) [%] | Activity (A549 [23]) [%] | Activity (A549 [24]) [%] | Activity (A549 [25]) [%] | Activity (A549 [26]) [%] | IC50 (A549 [27]) [µM] | other results
CC(C)CC(=O)OC(c1ccccc1)c1cc(O)cc(=O)[nH]1 (racemic) | inactive | 9 | inactive | inactive | 7 | 13 | inactive | inactive | inactive | inactive | inactive | inactive | inactive | inactive | 8.22 | 25.54 | 37.22 | 50.21 | 74.02 | 28 | IC50 (Chymase): 0.83 µM; IC50 [1]: 4.9 mg/L (≈ 16.3 µM); diameter of the inhibition zone (DIZ) (Escherichia coli [2]): inactive; diameter of the inhibition zone (DIZ) (Escherichia coli [3]): inactive; diameter of the inhibition zone (DIZ) (Bacillus subtilis [4]): inactive; diameter of the inhibition zone (DIZ) (Bacillus subtilis [5]): inactive; diameter of the inhibition zone (DIZ) (Klebsiella pneumoniae [8]): inactive; diameter of the inhibition zone (DIZ) (Klebsiella pneumoniae [9]): inactive
CC(C)CC(=O)O[C@H](c1ccccc1)c1cc(O)cc(=O)[nH]1 |  | 17 | inactive | inactive | 12 | 20 | inactive | inactive | inactive | inactive | inactive | inactive | inactive | inactive | 3.13 | 18.59 | 48.82 | 50.39 | 75.78 | 10 | zone of inhibition at 500 µg/disc (Escherichia coli [2]): 13 mm; zone of inhibition at 1000 µg/disc (Escherichia coli [3]): 20 mm; zone of inhibition at 500 µg/disc (Bacillus subtilis [4]): 10 mm; zone of inhibition at 1000 µg/disc (Bacillus subtilis [5]): 19 mm; zone of inhibition at 500 µg/disc ([6]; read-out: DIZ): 8 mm; zone of inhibition at 500 µg/disc (Klebsiella pneumoniae [8]): 14 mm; zone of inhibition at 1000 µg/disc (Klebsiella pneumoniae [9]): 24 mm
CC(C)CC(=O)O[C@@H](c1ccccc1)c1cc(O)cc(=O)[nH]1 | inactive |  | inactive | inactive |  |  | inactive | inactive | inactive | inactive |  |  | inactive | inactive | 9.96 | 27.71 | 38.96 | 47.62 | 63.2 | 11 | zone of inhibition at 500 µg/disc (Escherichia coli [2]): 16 mm; zone of inhibition at 1000 µg/disc (Escherichia coli [3]): 26 mm; zone of inhibition at 500 µg/disc (Bacillus subtilis [4]): 13 mm; zone of inhibition at 1000 µg/disc (Bacillus subtilis [5]): 23 mm; diameter of the inhibition zone (DIZ) [7]: inactive; zone of inhibition at 500 µg/disc (Klebsiella pneumoniae [8]): 15 mm; zone of inhibition at 1000 µg/disc (Klebsiella pneumoniae [9]): 25 mm; diameter of the inhibition zone (DIZ) (Salmonella typhimurium [12]; [28]): inactive; diameter of the inhibition zone (DIZ) (Salmonella typhimurium [13]; [28]): inactive; zone of inhibition at 500 µg/disc (Staphylococcus aureus [18]; read-out: DIZ): 14 mm; zone of inhibition at 1000 µg/disc (Staphylococcus aureus [19]; read-out: DIZ): 26 mm
